Data set [1] in a line: Chemical stability in aqueous phosphate buffer at pH 7.4 assessed as half life by HPLC. Type of data set: physicochemical. The method in brief:
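Prodrug dissolved in preheated 0.16 M phosphate buffer, pH 7.4, ionic strength 0.5, held at 37 °C in a water bath. Samples taken at intervals and remaining prodrug measured by HPLC. Pseudo-first-order t1/2 taken from the slope of log remaining prodrug versus time; mean ± sd, n = 2.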

Data set [2] relates to Brain. In words: (§1) Metabolic stability in rat brain homogenate assessed as half life by HPLC. The class given is ADME, tissue-based. The method in brief:
(§2)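 Prodrug incubated at 37 °C in rat brain homogenate diluted to 20% (v/v), or in liver homogenate diluted to 50% (v/v), in isotonic 0.16 M phosphate buffer, pH 7.4. Aliquots quenched with acetonitrile and centrifuged; remaining prodrug and released parent drug measured by HPLC. Pseudo-first-order t1/2 reported; mean ± sd, n = 3.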

Data set [3] concerns the target T1, Solute carrier family 2, facilitated glucose transporter member 1 (Rattus norvegicus) (UniProt P11167).
T1 sequence (whole entry): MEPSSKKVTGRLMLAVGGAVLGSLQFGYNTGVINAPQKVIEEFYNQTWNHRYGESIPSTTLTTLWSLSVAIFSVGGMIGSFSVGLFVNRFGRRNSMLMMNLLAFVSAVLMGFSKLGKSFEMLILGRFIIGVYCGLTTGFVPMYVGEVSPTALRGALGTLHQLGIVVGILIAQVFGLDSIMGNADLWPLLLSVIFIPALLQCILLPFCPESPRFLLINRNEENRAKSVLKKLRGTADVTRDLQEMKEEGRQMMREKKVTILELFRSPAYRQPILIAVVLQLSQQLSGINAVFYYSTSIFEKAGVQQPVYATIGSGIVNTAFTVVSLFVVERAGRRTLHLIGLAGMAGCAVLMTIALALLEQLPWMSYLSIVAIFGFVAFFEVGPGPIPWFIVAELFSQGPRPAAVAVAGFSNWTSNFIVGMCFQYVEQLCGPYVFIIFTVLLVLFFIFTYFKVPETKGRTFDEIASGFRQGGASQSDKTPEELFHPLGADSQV
Nature of the data set: Inhibition of GluT1-mediated [14C]D-glucose uptake in Wistar rat brain at 80 uM by perfusion technique.

The target of data set [4] is T1, Solute carrier family 2, facilitated glucose transporter member 1 (Rattus norvegicus). In words: (§3) Inhibition of GluT1-mediated [14C]D-glucose uptake in Wistar rat brain by perfusion technique. In short, it runs like this: (§4)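 Rat brain PA product of 0.2 µCi/mL [14C]D-glucose measured by in situ perfusion with prodrug co-perfused at concentrations from 0.1 to 1000 µM or 0.01 to 80 µM. IC50 obtained by nonlinear regression; mean ± sd, n = 2.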

The target of data set [5] is T2, Solute carrier family 2, facilitated glucose transporter member 1 (Rattus norvegicus, UniProt P11167).
T2 sequence (P11167 whole entry): T1 sequence (whole entry)
Described as §3. In short, it runs like this: as §4

Data set [6] deals with Brain. Nature of the data set: Drug uptake in Wistar rat brain at 150 uM by perfusion technique. The class given is ADME, tissue-based. The settings on record: in vivo. In short, it runs like this: (§5)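 In situ brain perfusion via the right common carotid artery in adult male Wistar rats (200-230 g) under ketamine/xylazine ip. Prodrug in perfusion medium with 1% DMSO, pH 7.4, perfused 60 s at 37 °C, then washed with cold (5 °C) prodrug-free medium for 30 s. Brain hemisphere analysed by HPLC; uptake in pmol/mg/min, mean ± sd, n = 3.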

Data set [7] concerns Brain. In words: Drug uptake in Wistar rat brain at 150 uM by perfusion technique in presence of D-glucose. Type of data set: ADME, tissue-based. Conditions: in vivo. The method in brief:
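Male Wistar rats, in situ carotid brain perfusion. Prodrug at 150 µM given for 60 s at 37 °C in perfusion medium (1% DMSO, pH 7.4) with 50 mM D-glucose added, followed by a 30 s cold prodrug-free wash. Brain prodrug measured by HPLC; uptake in pmol/mg/min, mean ± sd, n = 3.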

Data set [8] deals with Brain. In words: Drug uptake in Wistar rat brain at 150 uM by perfusion technique […]. Conditions: in vivo. Type of data set: ADME, tissue-based. In short, it runs like this:
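Carrier-mediated uptake blocked nonspecifically by cold in male Wistar rats. Capillaries first washed 30 s with 5 °C prodrug-free medium, then perfused 60 s with 5 °C prodrug solution at 150 µM, then washed again with cold medium. Brain prodrug measured by HPLC; mean ± sd, n = 3.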

In data set [9] the target is T1, Solute carrier family 2, facilitated glucose transporter member 1 (Rattus norvegicus). Nature of the data set: Inhibition of GluT1-mediated [14C]D-glucose uptake in Wistar rat brain at 80 uM after 30 seconds perfusion measured after drug washout from brain capillary 30 seconds before [14C]D-glucose challenge. In short, it runs like this: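 Reversibility test in male Wistar rats. Brain perfused first with prodrug at 80 µM for 30 s, then with prodrug-free medium for 30 s to wash the capillaries, then with 0.2 µCi/mL [14C]D-glucose for 30 s. PA product of [14C]D-glucose then determined.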

The target is the same in data set [10]. Nature of the data set: Inhibition of GluT1-mediated [14C]D-glucose uptake in Wistar rat brain at 20 mM by perfusion technique.
Data set [11] can be described thus: as §1. Type of data set: ADME, tissue-based. The method in brief:
as §2

The nature of data set [12]: Metabolic stability in rat liver homogenate assessed as half life by HPLC. The class given is ADME, tissue-based. The method in brief:
as §2

Data set [13] has as its system Brain. Nature of the data set: Drug uptake in Wistar rat brain at 450 uM by perfusion technique. The settings on record: in vivo. The class given is ADME, tissue-based. In short, it runs like this: as §5
For data set [14], the system named is Brain. Nature of the data set: Drug uptake in Wistar rat brain at 1000 uM by perfusion technique. The class given is ADME, tissue-based. Conditions: in vivo. In short, it runs like this:
as §5

Data set [15] deals with Brain. In words: Drug uptake in Wistar rat brain at 3500 uM by perfusion technique. Type of data set: ADME, tissue-based. Conditions: in vivo. In short, it runs like this:
as §5

Data set [16] deals with Brain. Nature of the data set: Drug uptake in Wistar rat brain at 15000 uM by perfusion technique. The class given is ADME, tissue-based. The settings on record: in vivo. The method in brief:
as §5

In the case of `COc1ccc2c(c1)c(CC(=O)OCC(=O)OC[C@H]1O[C@@H](O)[C@H](O)[C@@H](O)[C@@H]1O)c(C)n2C(=O)c1ccc(Cl)cc1`, the half-life in [1] was 3 h. Also, the Activity entry with Brain [2] is reported as “Unstable”.

Take `COc1ccc2c(c1)c(CC(=O)OC[C@H]1O[C@@H](O)[C@H](O)[C@@H](O)[C@@H]1O)c(C)n2C(=O)c1ccc(Cl)cc1`: the half-life in data set [1] is 40.5 h. In addition, the inhibition in [3] turned out to be 96.7%. For the same compound, the Activity entry in data set [4] is “Dose-dependent effect”. The IC50 in data set [5] stood at 0.71 µM. Further, the results for the Drug uptake in the data set on Brain [6], in the data set with Brain [7] and in the data set with Brain [8] were 1.993 pmol/mg/min, 1.806 pmol/mg/min and 0.599 pmol/mg/min, respectively. Besides, the PA in [9] turned out to be 0.0032 mL/s/g.

Consider `COc1ccc2c(c1)c(CC(=O)OC(C)C(=O)OC[C@H]1O[C@@H](O)[C@H](O)[C@@H](O)[C@@H]1O)c(C)n2C(=O)c1ccc(Cl)cc1` (some centres not stated), for which the half-life in data set [1] is 9.5 h. Also, the Activity entry in the data set with Brain [2] is “Unstable”.

In turn, `OC[C@H]1OC(O)[C@H](O)[C@@H](O)[C@@H]1O` (some centres not stated) gave an inhibition in data set [10] of 73.8%.

Turning to `CC(C(=O)OC[C@H]1O[C@@H](O)[C@H](O)[C@@H](O)[C@@H]1O)c1cccc(C(=O)c2ccccc2)c1` (some centres not stated), the half-life is 88.5 h in data set [1], 0.725 h in data set [11] and 8.6 min in data set [12]. In addition, in data set [3], the inhibition was 75.5%. In addition, the Activity result in data set [4] was “Dose-dependent effect”. Besides, in data set [5], 32.9 µM corresponded to half-maximal inhibition (IC50). Besides, the Drug uptake is 1.33 pmol/mg/min in the data set on Brain [6]; 0.513 pmol/mg/min in the data set with Brain [7]; 0.515 pmol/mg/min in the data set on Brain [8]; 3.55 pmol/mg/min in the data set with Brain [13]; 7.78 pmol/mg/min in the data set with Brain [14]; 20.77 pmol/mg/min in the data set on Brain [15]. Further, the Drug uptake with Brain [16] came to 93.21 pmol/mg/min. Besides, in data set [9], the PA was found to be 0.0033 mL/s/g.
